Measured values from ChEMBL document CHEMBL1144425, “Design of benzophenone-containing photoactivatable linear vasopressin antagonists: pharmacological and photoreactive properties” (J Med Chem, 2005).

What follows are molecules tested against Vasopressin V1a receptor (Homo sapiens, UniProt P37288) (assay: Binding affinity against human vasopressin V1a receptor expressed in CHO cells). Conditions: not given.
Format: cell-based
Summary of the method: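 Competition binding on membranes of CHO cells expressing the human V1a receptor (2 to 3 µg protein). Each compound was tested at 10^-12 to 10^-6 M against a radioiodinated linear antagonist (45-80 pM). Incubation was 1 h at 30 °C in 50 mM Tris, 5 mM MgCl2, pH 7.4, with 1 mg/mL BSA, in triplicate, then GF/C filtration. Data were fitted by nonlinear least-squares regression.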

Vasopressin V1a receptor (Homo sapiens, UniProt P37288), sequence (P37288 whole entry): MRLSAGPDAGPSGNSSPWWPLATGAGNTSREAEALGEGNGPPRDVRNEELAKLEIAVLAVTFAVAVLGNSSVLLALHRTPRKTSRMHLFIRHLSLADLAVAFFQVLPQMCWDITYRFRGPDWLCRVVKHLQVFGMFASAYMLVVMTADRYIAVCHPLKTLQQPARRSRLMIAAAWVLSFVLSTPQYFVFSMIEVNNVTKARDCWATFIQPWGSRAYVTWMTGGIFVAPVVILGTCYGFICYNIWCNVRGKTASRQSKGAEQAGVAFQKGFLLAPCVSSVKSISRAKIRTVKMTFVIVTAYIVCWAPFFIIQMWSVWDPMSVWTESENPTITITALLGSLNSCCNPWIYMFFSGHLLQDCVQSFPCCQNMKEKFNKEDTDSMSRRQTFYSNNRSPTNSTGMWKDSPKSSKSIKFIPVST

| Structure (SMILES) | Ki |
| --- | --- |
| NC(=O)CC[C@H](NC(=O)[C@H](Cc1ccccc1)NC(=O)[C@@H](Cc1ccc(C(=O)c2ccccc2)cc1)NC(=O)Cc1ccccc1)C(=O)N[C@@H](CC(N)=O)C(=O)N[C@@H](CCCN=C(N)N)C(=O)N1CCC[C@H]1C(=O)N[C@@H](CCCN=C(N)N)C(=O)N[C@@H](Cc1ccc(O)c(I)c1)C(N)=O | 0.8 nM |
| COc1ccc(C[C@@H](NC(=O)c2ccc(C(=O)c3ccccc3)cc2)C(=O)N[C@@H](Cc2ccccc2)C(=O)N[C@@H](CCC(N)=O)C(=O)N[C@@H](CC(N)=O)C(=O)N[C@@H](CCCN=C(N)N)C(=O)N2CCC[C@H]2C(=O)N[C@@H](CCCN=C(N)N)C(=O)N[C@@H](Cc2ccc(O)c(I)c2)C(N)=O)cc1 | 18 nM |
| N=C(N)NCCC[C@H](NC(=O)[C@@H]1CCCN1C(=O)[C@H](CCCNC(=N)N)NC(=O)[C@H](CC(N)=O)NC(=O)[C@H](CCC(N)=O)NC(=O)[C@H](Cc1ccccc1)NC(=O)[C@H](Cc1ccc(C(=O)c2ccccc2)cc1)NC(=O)Cc1ccccc1)C(=O)N[C@@H](Cc1ccc(O)c(I)c1)C(N)=O | 2.5 nM |

Same assay, conditions: cho

| Structure (SMILES) | Ki |
| --- | --- |
| N=C(N)NCCC[C@H](NC(=O)[C@@H]1CCCN1C(=O)[C@H](CCCNC(=N)N)NC(=O)[C@H](CC(N)=O)NC(=O)[C@H](CCC(N)=O)NC(=O)[C@H](Cc1ccccc1)NC(=O)[C@@H](N)Cc1ccc(C(=O)c2ccccc2)cc1)C(=O)N[C@@H](Cc1ccc(O)c(I)c1)C(N)=O | 148 nM |
| COc1ccc(C[C@@H](NC(=O)C(N)Cc2ccc(C(=O)c3ccccc3)cc2)C(=O)N[C@@H](Cc2ccccc2)C(=O)N[C@@H](CCC(N)=O)C(=O)N[C@@H](CC(N)=O)C(=O)N[C@@H](CCCNC(=N)N)C(=O)N2CCC[C@H]2C(=O)N[C@@H](CCCNC(=N)N)C(=O)N[C@@H](Cc2ccc(O)c(I)c2)C(N)=O)cc1 (stereo not given in full) | 462 nM |
| NC(=O)CC[C@H](NC(=O)[C@H](Cc1ccccc1)NC(=O)[C@H](N)Cc1ccc(C(=O)c2ccccc2)cc1)C(=O)N[C@@H](CC(N)=O)C(=O)N[C@@H](CCCN=C(N)N)C(=O)N1CCC[C@H]1C(=O)N[C@@H](CCCN=C(N)N)C(=O)N[C@@H](Cc1ccc(O)c(I)c1)C(N)=O | 20 nM |
| CC(=O)N[C@@H](Cc1ccc(C(=O)c2ccccc2)cc1)C(=O)N[C@@H](Cc1ccccc1)C(=O)N[C@@H](CCC(N)=O)C(=O)N[C@@H](CC(N)=O)C(=O)N[C@@H](CCCNC(=N)N)C(=O)N1CCC[C@H]1C(=O)N[C@@H](CCCNC(=N)N)C(=O)N[C@@H](Cc1ccc(O)c(I)c1)C(N)=O | 1490 nM |
| CC(=O)N[C@H](Cc1ccc(C(=O)c2ccccc2)cc1)C(=O)N[C@@H](Cc1ccccc1)C(=O)N[C@@H](CCC(N)=O)C(=O)N[C@@H](CC(N)=O)C(=O)N[C@@H](CCCNC(=N)N)C(=O)N1CCC[C@H]1C(=O)N[C@@H](CCCNC(=N)N)C(=O)N[C@@H](Cc1ccc(O)c(I)c1)C(N)=O | 24 nM |
| COc1ccc(C[C@@H](NC(=O)CNC(=O)c2ccc(C(=O)c3ccccc3)cc2)C(=O)N[C@@H](Cc2ccccc2)C(=O)N[C@@H](CCC(N)=O)C(=O)N[C@@H](CC(N)=O)C(=O)N[C@@H](CCCCN)C(=O)N2CCC[C@H]2C(=O)N[C@@H](CCCNC(=N)N)C(=O)N[C@@H](Cc2ccc(O)c(I)c2)C(N)=O)cc1 | 115 nM |

What follows are molecules tested against Vasopressin V1a receptor (Rattus norvegicus, UniProt P30560) (assay: Binding affinity against rat vasopressin V1a receptor). Conditions: not given.
Vasopressin V1a receptor (Rattus norvegicus, UniProt P30560), sequence (P30560 whole entry): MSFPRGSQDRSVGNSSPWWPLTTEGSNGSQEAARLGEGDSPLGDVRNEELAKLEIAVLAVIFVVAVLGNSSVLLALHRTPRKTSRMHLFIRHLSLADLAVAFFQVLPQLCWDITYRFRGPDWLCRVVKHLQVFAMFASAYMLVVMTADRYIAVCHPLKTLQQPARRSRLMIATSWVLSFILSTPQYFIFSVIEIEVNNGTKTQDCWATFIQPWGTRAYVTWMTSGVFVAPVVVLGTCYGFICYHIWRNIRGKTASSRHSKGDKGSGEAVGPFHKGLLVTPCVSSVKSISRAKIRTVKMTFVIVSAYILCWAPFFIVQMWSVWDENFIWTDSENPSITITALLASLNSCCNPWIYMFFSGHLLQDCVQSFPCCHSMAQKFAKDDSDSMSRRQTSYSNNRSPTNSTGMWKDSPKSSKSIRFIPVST

| Structure (SMILES) | Ki |
| --- | --- |
| COc1ccc(C[C@@H](NC(=O)CCCc2ccc(N=[N+]=[N-])cc2)C(=O)N[C@@H](Cc2ccccc2)C(=O)N[C@@H](CCC(N)=O)C(=O)N[C@@H](CC(N)=O)C(=O)N[C@@H](CCCNC(=N)N)C(=O)N2CCC[C@H]2C(=O)N[C@@H](CCCNC(=N)N)C(=O)N[C@@H](Cc2ccc(O)c(I)c2)C(N)=O)cc1 | 0.18 nM |
